Measured values reported in ChEMBL document CHEMBL3603751, “A new small molecule inhibitor of soluble guanylate cyclase” (Bioorg Med Chem, 2015).
The source made the active and inactive calls. The rule behind the calls is not given here.

Key:
Bos taurus = species on record: Bos taurus; experiment: Inhibition of bovine lung sGC using GTP as substrate assessed as inhibition of NO-stimulated cGMP formation at 100 uM preincubated with protein followed by NO addition measured after 2 mins by radioimmunoassay relative to control
Outline: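 Purified bovine lung sGC (5 ng/ml) in 50 mM Tris, 0.3 mM MgCl, 100 μM EGTA, 0.045% BSA, 1000 units/mL SOD, pH 7.4, with 1 mM MgGTP at 37 °C. Compound (100 μM) added before DEA/NO (30 nM). Reaction ran 2 min, then aliquots were boiled in 50 mM Tris/4 mM EDTA. cGMP was quantified by [3H] radioimmunoassay.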

Rattus norvegicus = species on record: Rattus norvegicus; experiment: Inhibition of sGC in rat cerebellar slices assessed as inhibition of NMDA-induced cGMP production at 100 uM preincubated for 10 mins followed by phosphodiesterase inhibitor IBMX addition by radioimmunoassay
Outline: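 Sagittal cerebellar slices 0.4 mm thick were cut from 10-day-old rats. Antagonists were added 10 min before IBMX (1 mM, 10 min preincubation). Slices were inactivated in boiling Tris–HCl (50 mM, pH 7.5) with EDTA (4 mM) and sonicated. Protein was measured by bicinchoninic acid and cGMP by radioimmunoassay.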

[1] = target: T1, Adenylate cyclase (Homo sapiens) (UniProt Q8NFM4+O60503+Q08828+P40145+O60266+O95622+O43306+Q08462+P51828); experiment: Inhibition of adenylyl cyclase (unknown origin); format: protein assay
[2] = target: T1, Adenylate cyclase (Homo sapiens); experiment: Inhibition of forskolin-stimulated adenylyl cyclase (unknown origin)
[3] = target: Soluble guanylate cyclase (Homo sapiens) (UniProt Q02153+O75343+P33402+Q02108); experiment: Binding affinity to human recombinant sGC catalytic subunit by surface plasmon resonance analysis; format: protein-complex assay

| Compound | inhibition (Bos taurus) | other results |
| --- | --- | --- |
| CC(=O)Nc1cccc(Nc2nc3ccc([N+](=O)[O-])cc3nc2Nc2cccc(NC(C)=O)c2)c1 | inactive | – |
| O=[N+]([O-])c1ccc2nc(Nc3ccc(F)cc3)c(Nc3ccc(F)cc3)nc2c1 | inactive | – |
| N#Cc1ccc2nc(Nc3cccc(O)c3)c(Nc3cccc(O)c3)nc2c1 | inactive | – |
| COc1ccc(Nc2nc3ccc([N+](=O)[O-])cc3nc2Nc2ccc(OC)cc2)cc1 | inactive | – |
| Oc1ccc(Nc2nc3ccc(Cl)cc3nc2Nc2ccc(O)cc2)cc1 | inactive | – |
| Oc1cccc(Nc2nc3ccc(Cl)cc3nc2Nc2cccc(O)c2)c1 | inactive | – |
| N#Cc1ccc2nc(Nc3ccc(O)cc3)c(Nc3ccc(O)cc3)nc2c1 | inactive | – |
| O=[N+]([O-])c1ccc2nc(Nc3ccc(O)cc3)c(Nc3ccc(O)cc3)nc2c1 | – | inhibition (Rattus norvegicus): Active; inhibition [1]: inactive; inhibition [2]: inactive |
| CNC(=O)c1ccc2nc(Nc3cccc(O)c3)c(Nc3cccc(O)c3)nc2c1 | – | RU [3]: 9.6 |
| Nc1ccc2nc(Nc3ccc(O)cc3)c(Nc3ccc(O)cc3)nc2c1 | inactive | – |
| CC(=O)Nc1ccc(Nc2nc3ccc([N+](=O)[O-])cc3nc2Nc2ccc(NC(C)=O)cc2)cc1 | inactive | – |
